The subject of data set [1] is P388. Kind of data set: Number of mice with P-388 lymphocytic leukemia cured( 0.6 mg/kg),ip; 1/7. The format is functional, Mus musculus. Put shortly:
(§1)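 Male CDF1 mice (18-23 g) were inoculated ip with 10⁶ P-388 cells on day 0. Drug was given ip in 10% dimethyl sulfoxide-saline on days 1, 5 and 9. Test solutions were kept at 0-4 °C, protected from light, and checked periodically for stability and homogeneity by TLC and HPLC. Read-out was survival, median survival time, increase in life span and tumor-free cures per 7 animals.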

The test system of data set [2] is P388. Kind of data set: Antitumor activity against P-388 lymphocytic leukemia in CDF1 hybrid male mice measured as median survival time ( 0.6 mg/kg),ip. The data set is classed as functional, Mus musculus. In outline:
as §1

Data set [3] relates to P388. Kind of data set: Number of mice with P-388 lymphocytic leukemia cured.( 1.8 mg/kg),ip; 3/7. The format is functional, Mus musculus.
For data set [4], the species on record is Homo sapiens. Kind of data set: In vitro growth inhibitory activity against human lymphoblastic leukemia cells. Conditions: read-out: ID50 (the source's name). The data set is classed as functional. In outline: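 CCRF-CEM human lymphoblastic leukemia cells in log-phase growth; compounds dissolved in Me₂SO, final growth medium 1% Me₂SO.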
The test system of data set [5] is P388. Kind of data set: Maximum tolerated dose was compared to 7-(2,3-Epoxypropoxy)-actinomycin D against P-388 leukemia in mice(3 days). The data set is classed as functional, Mus musculus. In outline: (§2)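 Tumor-free male CDF1 mice (18-23 g) received a broad dose range ip in 10% dimethyl sulfoxide-saline, either on days 1, 5, 9 (three injections) or on 4 successive days (qd 1-4). Deaths were recorded over 21 days. MTD was the dose lethal to 10% (LD10), taken from a plot of log dose vs percent mortality. Average of two experiments.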

Data set [6] concerns P388. Kind of data set: Minimum effective dose was determined compared to 7-(2,3-Epoxypropoxy)-actinomycin D against P-388 leukemia in mice(3 days). The data set is classed as functional, Mus musculus. More on the design: unit: mg/kg. Put shortly: (§3)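 MED was the dose (mg/kg) giving a 40% increase in life span over control in mice bearing ip P-388 leukemia. Drug was given ip in 10% dimethyl sulfoxide-saline on a q4d 1, 5, 9 (three injections) or qd 1-4 (four injections) schedule.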

In data set [7] the test system is P388. Kind of data set: Antitumor activity against P-388 lymphocytic leukemia in CDF1 hybrid male mice measured as median survival time ( 1.2 mg/kg),ip. The format is functional, Mus musculus. Put shortly:
as §1

Data set [8] deals with P388. Kind of data set: Number of mice with P-388 lymphocytic leukemia cured.( 0.15 mg/kg),ip; 0/7. The data set is classed as functional, Mus musculus. Put shortly: as §1
The subject of data set [9] is P388. Kind of data set: Antitumor activity against P-388 lymphocytic leukemia in CDF1 hybrid male mice measured as percent increase in lifespan( 0.6 mg/kg),ip. The settings on record: Mus musculus. The format is functional. In outline: as §1
Data set [10] has as its system P388. Kind of data set: Number of mice with P-388 lymphocytic leukemia cured( 2.4 mg/kg),ip; 2/7. The format is functional, Mus musculus. Put shortly: as §1
The subject of data set [11] is P388. Kind of data set: Antitumor activity against P-388 lymphocytic leukemia in CDF1 hybrid male mice measured as percent increase in lifespan( 2.4 mg/kg),ip. The data set is classed as functional. Conditions: Mus musculus. In outline:
as §1

Data set [12] concerns P388. Kind of data set: Antitumor activity against P-388 lymphocytic leukemia in CDF1 hybrid male mice measured as percent increase in lifespan(1.8 mg/kg),ip. The format is functional, Mus musculus. In outline: as §1
Data set [13] has as its system P388. Kind of data set: Antitumor activity against P-388 lymphocytic leukemia in CDF1 hybrid male mice measured as median survival time ( 0.3 mg/kg),ip. The format is functional, Mus musculus. In outline:
as §1

The test system of data set [14] is P388. Kind of data set: Antitumor activity against P-388 lymphocytic leukemia in CDF1 hybrid male mice measured as percent increase in lifespan( 0.3 mg/kg),ip. The data set is classed as functional. The settings on record: Mus musculus. Put shortly:
as §1

Data set [15] relates to P388. Kind of data set: Antitumor activity against P-388 lymphocytic leukemia in CDF1 hybrid male mice measured as median survival time (1.8 mg/kg),ip. The data set is classed as functional, Mus musculus. Put shortly: as §1
For data set [16], the system named is P388. Kind of data set: Antitumor activity against P-388 lymphocytic leukemia in CDF1 hybrid male mice measured as percent increase in lifespan( 0.15 mg/kg),ip. The format is functional. The settings on record: Mus musculus. Put shortly:
as §1

Data set [17] concerns P388. Kind of data set: Minimum effective dose was compared to 7-(2,3-Epoxypropoxy)-actinomycin D against P-388 leukemia in mice(4 days). The data set is classed as functional, Mus musculus. Put shortly: as §3
In data set [18] the test system is P388. Kind of data set: Maximum tolerated dose was compared to 7-(2,3-Epoxypropoxy)-actinomycin D against P-388 leukemia in mice(4 days). The data set is classed as functional, Mus musculus. Put shortly: as §2
Data set [19] concerns P388. Kind of data set: Number of mice with P-388 lymphocytic leukemia cured( 0.3 mg/kg),ip; 1/7. The data set is classed as functional, Mus musculus. Put shortly: as §1
Data set [20] relates to P388. Kind of data set: Number of mice with P-388 lymphocytic leukemia cured( 1.2 mg/kg),ip; 3/7. The data set is classed as functional, Mus musculus. Put shortly:
as §1

Data set [21] relates to P388. Kind of data set: Antitumor activity against P-388 lymphocytic leukemia in CDF1 hybrid male mice measured as median survival time ( 0.15 mg/kg),ip. The format is functional, Mus musculus. In outline:
as §1

The subject of data set [22] is P388. Kind of data set: Antitumor activity against P-388 lymphocytic leukemia in CDF1 hybrid male mice measured as percent increase in (1.2 mg/kg),ip. The data set is classed as functional, Mus musculus. In outline:
as §1

Data set [23] concerns P388. Kind of data set: Antitumor activity against P-388 lymphocytic leukemia in CDF1 hybrid male mice measured as median survival time ( 2.4 mg/kg),ip. The data set is classed as functional, Mus musculus. Put shortly: as §1
Data set [24] in a line: Therapeutic Index measured as the MTD/MED ratio compared to that of compound 4. The settings on record: read-out: Therapeutic index. Put shortly:
(§4)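 Therapeutic index is MTD/MED, with ip dosing in 10% dimethyl sulfoxide-saline on a qd 1-4 or q4d 1, 5, 9 schedule. MED is the dose giving a 40% increase in life span over control in P-388-bearing mice. MTD is the LD10 in tumor-free male CDF1 mice (18-23 g) over 21 days, read from a log dose vs. percent mortality plot and averaged over 2-3 experiments.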

Data set [25] can be described thus: Therapeutic Index measured as the MTD/MED ratio compared to that of compound 3. Conditions: read-out: Therapeutic index. Put shortly: as §4
The nature of data set [26]: In vitro growth inhibitory activity for effect on melting temperature of DNA was determined. In outline:
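DNA thermal denaturation; ΔTm = Tm of DNA-drug complex minus Tm of DNA. Drug 1.4×10⁻⁴ M, DNA (P) 1.4×10⁻³ M in 0.01 M phosphate buffer pH 7.0 with 5×10⁻³ M EDTA and 5% dimethyl sulfoxide.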

In brackets after ≈: the same amount, converted by molar mass.

In general, ILS refers to how much longer treated animals lived than controls.

`Cc1c2oc3c(C)c(OCC4CO4)cc(C(=O)N[C@@H]4C(=O)N[C@H](C(C)C)C(=O)N5CCC[C@H]5C(=O)N(C)CC(=O)N(C)[C@@H](C(C)C)C(=O)O[C@@H]4C)c3nc-2c(C(=O)N[C@@H]2C(=O)N[C@H](C(C)C)C(=O)N3CCC[C@H]3C(=O)N(C)CC(=O)N(C)[C@@H](C(C)C)C(=O)O[C@@H]2C)c(N)c1=O` (stereo partly specified) [listing 1 of 2 here]: the Cure in data set [1] was 1; in data set [3], 3; in data set [8], 0; in [10], 2; in data set [19], 1; in [20], 3. The MST in data set [2] turned out to be 41 days; in data set [7], 43 days; in data set [13], 40 days; in data set [15] it was 44 days; in [21], 29 days; in [23], 26 days. Besides, in data set [4], the IC50 amounted to 0.009 µg/mL (≈ 0.00678 µM). Besides, the MTD in data set [5] came out at 3.6; in data set [18] it was 1.6. The MED in data set [6] is on record as 0.05; in [17] it was 0.0375. In addition, the ILS at 0.6 mg/kg in data set [9] was determined as 255%. For the same compound, the ILS at 2.4 mg/kg in data set [11] was determined as 136%. Moreover, the results for the ILS in data set [12] and in [22] were 300% and 291%, respectively. This compound also registered an ILS at 0.3 mg/kg in data set [14] of 263%. Also, the ILS at 0.15 mg/kg in data set [16] amounted to 164%.
In the case of `Cc1c2oc3c(C)c(OCC(O)CO)cc(C(=O)N[C@@H]4C(=O)N[C@H](C(C)C)C(=O)N5CCC[C@H]5C(=O)N(C)CC(=O)N(C)[C@@H](C(C)C)C(=O)O[C@@H]4C)c3nc-2c(C(=O)N[C@@H]2C(=O)N[C@H](C(C)C)C(=O)N3CCC[C@H]3C(=O)N(C)CC(=O)N(C)[C@@H](C(C)C)C(=O)O[C@@H]2C)c(N)c1=O` (stereo partly specified), the selectivity ratio stood at 6 in data set [24] and 12 in [25].
On the same counts, the results for `Cc1c2oc3c(C)c(OCC4CO4)cc(C(=O)N[C@@H]4C(=O)N[C@H](C(C)C)C(=O)N5CCC[C@H]5C(=O)N(C)CC(=O)N(C)[C@@H](C(C)C)C(=O)O[C@@H]4C)c3nc-2c(C(=O)N[C@@H]2C(=O)N[C@H](C(C)C)C(=O)N3CCC[C@H]3C(=O)N(C)CC(=O)N(C)[C@@H](C(C)C)C(=O)O[C@@H]2C)c(N)c1=O` (stereo partly specified) [listing 2 of 2 here] are 43 and 72.
With `CCN(CC)C(=O)c1c2nc3c(C(=O)N(CC)CC)cc(OCC4CO4)c(C)c3oc-2c(C)c(=O)c1N` (stereo unspecified), in data set [4], the IC50 came to 9 µg/mL (≈ 17.6 µM). In addition, in [26], the DNA melting temperature shift (ΔTm) turned out to be 0 °C.
The matching figures for `CCN(CC)C(=O)c1c2nc3c(C(=O)N(CC)CC)ccc(C)c3oc-2c(C)c(=O)c1N`: ~10 µg/mL (≈ 22.8 µM) and 0 °C.

The values are drawn from ChEMBL document CHEMBL1121953, “Carbon-7 substituted actinomycin D analogues as improved antitumor agents: synthesis and DNA-binding and biological properties” (J Med Chem, 1982).
